# ChEMBL document CHEMBL1147382, “Cytotoxic constituents from Hyptis verticillata” (J Nat Prod, 1993)
# The source made the active and inactive calls. No cut-off for these calls is given here.
# Tests used:
# KB = assay: Cytotoxicity against human KB cells; format: functional; details: read-out: ED50 (the source's name)
# ZR-75-1 = assay: Cytotoxicity against human ZR-75-1 cells; format: functional; details: read-out: ED50 (the source's name)
# [1] = Cytotoxicity against human KBV1 cells; format: functional; details: KB-V1, read-out: ED50 (the source's name)
# Lu1 = assay: Cytotoxicity against human Lu1 cells; format: functional; details: read-out: ED50 (the source's name)
# [2] = Cytotoxicity against human BC1 cells; format: functional; details: read-out: ED50 (the source's name)
# [3] = Antimitotic activity in rat ASK cells assessed as reversal of astrocyte formation at 0.032 ug/mL; format: functional
# Outline: (§1)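 Cultured rat glioma (ASK) cells were used, following Swanson et al. The antimitotic read-out was the dose giving 100% reversal of astrocyte conversion. Pure lignans were tested across a range of concentrations.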
# LNCaP = assay: Cytotoxicity against human LNCAP cells; format: functional; details: read-out: ED50 (the source's name)
# [4] = Antimitotic activity in rat ASK cells assessed as reversal of astrocyte formation at 20 ug/mL; format: functional; outline: as §1
# [5] = Antimitotic activity in rat ASK cells assessed as reversal of astrocyte formation at 0.8 ug/mL; format: functional; outline: as §1
# HT = assay: Cytotoxicity against human HT cells; format: functional; details: read-out: ED50 (the source's name)
# [6] = Antimitotic activity in rat ASK cells assessed as reversal of astrocyte formation at 0.16 ug/mL; format: functional; outline: as §1
# [7] = Toxicity in brine shrimp; format: organism-based; details: artemia, in vivo
# P388 = assay: Cytotoxicity in mouse P388 cells; format: functional; details: read-out: ED50 (the source's name)
# A-431 = assay: Cytotoxicity against human A431 cells; format: functional; details: read-out: ED50 (the source's name)
# [8] = Antimitotic activity in rat ASK cells assessed as reversal of astrocyte formation at 100 ug/mL; format: functional; outline: as §1
# [9] = Cytotoxicity against human U373 cells; format: functional, U-373MG ATCC; details: U373 MG, read-out: ED50 (the source's name)
# Col2 = assay: Cytotoxicity against human Col2 cells; format: functional; details: read-out: ED50 (the source's name)
# [10] = Antimitotic activity in rat ASK cells assessed as reversal of astrocyte formation at 4 ug/mL; format: functional; outline: as §1
# [11] = Antimitotic activity in rat ASK cells assessed as reversal of astrocyte formation at 0.0064 ug/mL; format: functional; outline: as §1
# Candida albicans = assay: Antimicrobial activity against Candida albicans ATCC 10231 at 0.2 to 1 ug/ml; format: functional, organism-based
# [12] = Antimitotic activity in rat ASK cells assessed as reversal of astrocyte formation at 0.00128 ug/mL; format: functional
# Outline: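 Cultured rat glioma (ASK) cells, run essentially by a previously published astrocyte-formation procedure. Antimitotic potential is scored as the dose needed to give 100% reversal of astrocyte conversion.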
structure (smiles),measurement,setting,value
COc1cc(-c2c3c(c(O)c4c(OC)c5c(cc24)OCO5)COC3=O)cc(OC)c1OC,EC50,KB,6 µg/mL
same,EC50,ZR-75-1,> 20 µg/mL
same,EC50,[1],8.7 µg/mL
same,EC50,Lu1,11.7 µg/mL
same,EC50,[2],7.6 µg/mL
same,Activity,[3],0%
same,EC50,LNCaP,11.6 µg/mL
same,Activity,[4],100%
same,Activity,[5],0%
same,EC50,HT,15.6 µg/mL
same,Activity,[6],0%
same,LC50,[7],> 500 µg/mL
same,EC50,P388,4 µg/mL
same,EC50,A-431,6.2 µg/mL
same,Activity,[8],100%
same,EC50,[9],16.3 µg/mL
same,EC50,Col2,12.8 µg/mL
same,Activity,[10],0%
same,Activity,[11],0%
COc1cc(-c2c3c(cc4c(OC)c5c(cc24)OCO5)COC3=O)cc(OC)c1OC,EC50,KB,2.2 µg/mL
same,EC50,ZR-75-1,> 20 µg/mL
same,EC50,[1],4.2 µg/mL
same,EC50,Lu1,4.3 µg/mL
same,EC50,[2],2.9 µg/mL
same,Activity,[3],0%
same,EC50,LNCaP,3.2 µg/mL
same,Activity,[4],100%
same,Activity,[5],0%
same,EC50,HT,3.4 µg/mL
same,Activity,[6],0%
same,LC50,[7],435 µg/mL
same,EC50,P388,1.8 µg/mL
same,EC50,A-431,> 20 µg/mL
same,Activity,[8],100%
same,EC50,[9],5.9 µg/mL
same,EC50,Col2,3.2 µg/mL
same,Activity,[10],100%
same,Activity,[11],0%
COc1cc(C[C@H]2C(=O)OC[C@@H]2Cc2ccc3c(c2)OCO3)cc(OC)c1OC,EC50,KB,0.08 µg/mL
same,EC50,ZR-75-1,0.5 µg/mL
same,EC50,[1],0.06 µg/mL
same,EC50,Lu1,0.1 µg/mL
same,EC50,[2],0.05 µg/mL
same,Activity,[3],0%
same,EC50,LNCaP,0.16 µg/mL
same,Activity,[4],100%
same,Activity,[5],100%
same,EC50,HT,0.07 µg/mL
same,Activity,[6],100%
same,LC50,[7],2.8 µg/mL
same,EC50,P388,0.4 µg/mL
same,EC50,A-431,> 20 µg/mL
same,Activity,[8],100%
same,EC50,[9],0.3 µg/mL
same,EC50,Col2,0.08 µg/mL
same,Activity,[10],100%
same,Activity,[11],0%
same,Activity,Candida albicans,Active
COc1cc([C@@H]2c3cc4c(cc3C[C@H]3COC(=O)[C@@H]32)OCO4)cc(OC)c1O [4'-DEMETHYLDEOXYPODOPHYLLOTOXIN],EC50,KB,0.01 µg/mL
same,EC50,ZR-75-1,2.1 µg/mL
same,EC50,[1],0.02 µg/mL
same,EC50,Lu1,0.03 µg/mL
same,EC50,[2],0.01 µg/mL
same,Activity,[3],100%
same,EC50,LNCaP,0.02 µg/mL
same,Activity,[4],100%
same,Activity,[5],100%
same,EC50,HT,0.01 µg/mL
same,Activity,[6],100%
same,LC50,[7],0.2 µg/mL
same,EC50,P388,0.005 µg/mL
same,EC50,A-431,0.08 µg/mL
same,Activity,[8],100%
same,EC50,[9],0.1 µg/mL
same,EC50,Col2,0.03 µg/mL
same,Activity,[10],100%
same,Activity,[11],0%
same,Activity,Candida albicans,Active
COc1cc2c(c(OC)c1OC)-c1ccc(OC)c(=O)cc1[C@@H](NC(C)=O)CC2 [COLCHICINE],Activity,[12],0%
same,Activity,[3],0%
same,Activity,[4],100%
same,Activity,[5],70%
same,Activity,[6],0%
same,Activity,[8],100%
same,Activity,[10],100%
same,Activity,[11],0%
COc1cc(-c2c3c(c(O)c4cc5c(cc24)OCO5)COC3=O)cc(OC)c1OC [DEHYDROPODOPHYLLOTOXIN],EC50,KB,5 µg/mL
same,EC50,ZR-75-1,> 20 µg/mL
same,EC50,[1],13 µg/mL
same,EC50,Lu1,10.6 µg/mL
same,EC50,[2],15.2 µg/mL
same,Activity,[3],0%
same,EC50,LNCaP,11.7 µg/mL
same,Activity,[4],100%
same,Activity,[5],0%
same,EC50,HT,9.7 µg/mL
same,Activity,[6],0%
same,LC50,[7],255 µg/mL
same,EC50,P388,> 5 µg/mL
same,EC50,A-431,> 20 µg/mL
same,Activity,[8],100%
same,EC50,[9],> 20 µg/mL
same,EC50,Col2,8.9 µg/mL
same,Activity,[10],0%
same,Activity,[11],0%
COc1cc(-c2c3c(cc4cc5c(cc24)OCO5)COC3=O)cc(OC)c1OC [DEOXYDEHYDROPODOPHYLLOTOXIN],EC50,KB,11.4 µg/mL
same,EC50,ZR-75-1,> 20 µg/mL
same,EC50,[1],> 20 µg/mL
same,EC50,Lu1,18.8 µg/mL
same,EC50,[2],> 20 µg/mL
same,EC50,LNCaP,11.6 µg/mL
same,Activity,[4],0%
same,Activity,[5],0%
same,EC50,HT,> 20 µg/mL
same,LC50,[7],> 500 µg/mL
same,EC50,P388,> 5 µg/mL
same,EC50,A-431,6.2 µg/mL
same,Activity,[8],100%
same,EC50,[9],> 20 µg/mL
same,EC50,Col2,16.7 µg/mL
same,Activity,[10],0%
COc1cc([C@@H]2c3cc4c(cc3C[C@H]3COC(=O)[C@H]32)OCO4)cc(OC)c1OC [DEOXYPICROPODOPHYLLIN],EC50,KB,0.1 µg/mL
same,EC50,ZR-75-1,0.6 µg/mL
same,EC50,[1],0.7 µg/mL
same,EC50,Lu1,0.09 µg/mL
same,EC50,[2],2.1 µg/mL
same,Activity,[3],0%
same,EC50,LNCaP,0.2 µg/mL
same,Activity,[4],100%
same,Activity,[5],100%
same,EC50,HT,0.2 µg/mL
same,Activity,[6],0%
same,LC50,[7],142 µg/mL
same,EC50,P388,0.1 µg/mL
same,EC50,A-431,> 20 µg/mL
same,Activity,[8],100%
same,EC50,[9],0.1 µg/mL
same,EC50,Col2,0.3 µg/mL
same,Activity,[10],100%
same,Activity,[11],0%
COc1cc([C@@H]2c3cc4c(cc3C[C@H]3COC(=O)[C@@H]32)OCO4)cc(OC)c1OC [DESOXYPODOPHYLLOTOXIN],EC50,KB,0.05 µg/mL
same,EC50,ZR-75-1,2 µg/mL
same,EC50,[1],0.06 µg/mL
same,EC50,Lu1,0.002 µg/mL
same,EC50,[2],0.001 µg/mL
same,Activity,[3],100%
same,EC50,LNCaP,0.01 µg/mL
same,Activity,[4],100%
same,Activity,[5],100%
same,EC50,HT,0.003 µg/mL
same,Activity,[6],100%
same,EC50,P388,0.002 µg/mL
same,EC50,A-431,4.3 µg/mL
same,Activity,[8],100%
same,EC50,[9],0.001 µg/mL
same,EC50,Col2,0.01 µg/mL
same,Activity,[10],100%
same,Activity,[11],0%
COc1cc([C@@H]2c3cc4c(cc3C[C@@H]3COC(=O)[C@H]32)OCO4)cc(OC)c1OC [ISODEOXYPODOPHYLLOTOXIN],EC50,KB,6.7 µg/mL
same,EC50,ZR-75-1,13.2 µg/mL
same,EC50,[1],11.5 µg/mL
same,EC50,Lu1,15.9 µg/mL
same,EC50,[2],17.5 µg/mL
same,Activity,[3],0%
same,EC50,LNCaP,12 µg/mL
same,Activity,[4],100%
same,Activity,[5],0%
same,EC50,HT,10.7 µg/mL
same,Activity,[6],0%
same,LC50,[7],> 500 µg/mL
same,EC50,P388,> 20 µg/mL
same,EC50,A-431,6.2 µg/mL
same,Activity,[8],100%
same,EC50,[9],2.9 µg/mL
same,EC50,Col2,8.9 µg/mL
same,Activity,[10],0%
same,Activity,[11],0%
COc1cc2cc(c1Cl)N(C)C(=O)C[C@H](OC(=O)[C@H](C)N(C)C(C)=O)[C@]1(C)O[C@H]1[C@H](C)[C@@H]1C[C@@](O)(NC(=O)O1)[C@H](OC)/C=C/C=C(\C)C2 [MAYTANSINE],Activity,[12],0%
same,Activity,[3],100%
same,Activity,[4],100%
same,Activity,[5],100%
same,Activity,[6],100%
same,Activity,[8],100%
same,Activity,[10],100%
same,Activity,[11],100%
COc1cc([C@@H]2c3cc4c(cc3[C@H](O)[C@H]3COC(=O)[C@H]23)OCO4)cc(OC)c1OC [PODOFILOX],EC50,KB,0.08 µg/mL
same,EC50,ZR-75-1,0.4 µg/mL
same,EC50,[1],0.06 µg/mL
same,EC50,Lu1,0.008 µg/mL
same,EC50,[2],0.03 µg/mL
same,Activity,[3],100%
same,EC50,LNCaP,0.04 µg/mL
same,Activity,[4],100%
same,Activity,[5],100%
same,EC50,HT,0.003 µg/mL
same,Activity,[6],100%
same,LC50,[7],0.2 µg/mL
same,EC50,P388,0.003 µg/mL
same,EC50,A-431,0.03 µg/mL
same,Activity,[8],100%
same,EC50,[9],0.004 µg/mL
same,EC50,Col2,0.005 µg/mL
same,Activity,[10],100%
same,Activity,[11],0%
CC[C@]1(O)C[C@@H]2CN(CCc3c([nH]c4ccccc34)[C@@](C(=O)OC)(c3cc4c(cc3OC)N(C)[C@H]3[C@@](O)(C(=O)OC)[C@H](OC(C)=O)[C@]5(CC)C=CCN6CC[C@]43[C@@H]65)C2)C1 [VINBLASTINE],Activity,[12],0%
same,Activity,[3],100%
same,Activity,[4],100%
same,Activity,[5],100%
same,Activity,[6],100%
same,Activity,[8],100%
same,Activity,[10],100%
same,Activity,[11],0%
CC[C@]1(O)C[C@H]2CN(CCc3c([nH]c4ccccc34)[C@@](C(=O)OC)(c3cc4c(cc3OC)N(C=O)[C@H]3[C@@](O)(C(=O)OC)[C@H](OC(C)=O)[C@]5(CC)C=CCN6CC[C@]43[C@@H]65)C2)C1 [VINCRISTINE],Activity,[12],0%
same,Activity,[3],0%
same,Activity,[4],100%
same,Activity,[5],100%
same,Activity,[6],100%
same,Activity,[8],100%
same,Activity,[10],100%
same,Activity,[11],0%
